ChEMBL document CHEMBL3351861, “New synthetic sulfone derivatives inhibit growth, adhesion and the leucine arylamidase APE2 gene expression of Candida albicans in vitro” (2015)
In brackets after ≈: the same amount, converted by molar mass.

How the values were obtained:
Candida albicans [1] = assay: Inhibition of cell adhesion of compound pre-treated Candida albicans CAI4 expressing delta-efg1 gene to human Caco2 cells assessed as cell adhesion level at 8 ug/ml pre-incubated for 18 hrs by colony counting method (reference value: 2.1 +/- 3.52%); type: functional, Caco-2; design: scale not given: the % may be the effect or the level left
Candida albicans [2] = assay: Antifungal activity against Candida albicans CAI4 expressing delta-cph1/delta-efg1 gene assessed as growth inhibition at 0.5 ug/ml by CLSI M27-A3 method; type: functional; conditions: read-out: GI
In short: (§1)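 CLSI M27-A3 broth microdilution in RPMI, read after 48 h. Strains pre-grown 18 h in YEPD at 30°C. Final inoculum 0.5×10^2–2.5×10^3 cells/ml. Two-fold dilutions in RPMI came from a 1600 µg/ml stock in water with 9% DMSO; final DMSO was 0.09%. OD405 read, % inhibition = 100 − (CTW−SCW)/(GCW−SCW). Triplicate on three occasions, mean±SD.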

Candida albicans [3] = assay: Antifungal activity against Candida albicans 90028 assessed as growth inhibition at 0.25 ug/ml by CLSI M27-A3 method; type: functional; conditions: read-out: GI; in short: as §1
Candida albicans [4] = assay: Antifungal activity against Candida albicans CAI4 expressing delta-cph1/delta-efg1 (EFG1) gene assessed as growth inhibition at 4 ug/ml by CLSI M27-A3 method; type: functional; conditions: read-out: GI; in short: as §1
Candida albicans [5] = assay: Antifungal activity against Candida albicans CAI4 expressing delta-cph1 gene assessed as growth inhibition at 0.5 ug/ml by CLSI M27-A3 method; type: functional; conditions: read-out: GI; in short: as §1
Candida albicans [6] = assay: Antifungal activity against Candida albicans CAI4 expressing delta-cph1/delta-efg1 gene assessed as growth inhibition at 0.25 ug/ml by CLSI M27-A3 method; type: functional; conditions: read-out: GI; in short: as §1
Candida albicans [7] = assay: Inhibition of cell adhesion of compound pre-treated Candida albicans 90028 to human Caco2 cells assessed as cell adhesion level at 16 ug/ml pre-incubated for 18 hrs by colony counting method (reference value: 1.58 +/- 0.67%); type: functional, Caco-2; design: scale not given: the % may be the effect or the level left
Candida albicans [8] = assay: Antifungal activity against Candida albicans 90028 assessed as growth inhibition at 16 ug/ml by CLSI M27-A3 method; type: functional; conditions: read-out: GI; in short: as §1
Candida albicans [9] = assay: Antifungal activity against Candida albicans 90028 assessed as growth inhibition at 8 ug/ml by CLSI M27-A3 method; type: functional; conditions: read-out: GI; in short: as §1
Candida albicans [10] = assay: Antifungal activity against Candida albicans CAI4 expressing delta-efg1 gene assessed as growth inhibition at 8 ug/ml by CLSI M27-A3 method; type: functional; conditions: read-out: GI
In short: (§2)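 CLSI M27-A3 broth microdilution in RPMI. Final inoculum 0.5×10^2 to 2.5×10^3 cells/ml. Seven two-fold concentrations from 0.25 to 16 µg/ml, with DMSO held at 0.09% (v/v) in all wells. Compound-free growth controls and sterility controls are run for each strain. […] Triplicate on three occasions.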

Candida albicans [11] = assay: Inhibition of cell adhesion of compound pre-treated Candida albicans CAI4 expressing delta-efg1/delta-cph1 gene to human Caco2 cells assessed as cell adhesion level at 16 ug/ml pre-incubated for 18 hrs by colony counting method (reference value: 1.22 +/- 0.78%); type: functional, Caco-2; design: scale not given: the % may be the effect or the level left
Candida albicans [12] = assay: Antifungal activity against Candida albicans CAI4 expressing delta-efg1 (EFG1) gene assessed as growth inhibition at by CLSI M27-A3 method; type: functional
Candida albicans [13] = assay: Antifungal activity against Candida albicans CAI4 expressing delta-cph1/delta-efg1 (EFG1) gene assessed as growth inhibition at 16 ug/ml by CLSI M27-A3 method; type: functional; conditions: read-out: GI; in short: as §1
Candida albicans [14] = assay: Antifungal activity against Candida albicans CAI4 expressing delta-cph1 (CPH1) gene assessed as growth inhibition at 16 ug/ml by CLSI M27-A3 method; type: functional; conditions: read-out: GI; in short: as §1
Candida albicans [15] = assay: Antifungal activity against Candida albicans CAI4 expressing delta-efg1 (EFG1) gene assessed as growth inhibition at 0.25 ug/ml by CLSI M27-A3 method; type: functional; conditions: read-out: GI; in short: as §1
Candida albicans [16] = assay: Antifungal activity against Candida albicans CAI4 expressing delta-cph1/delta-efg1 (EFG1) gene assessed as growth inhibition at 2 ug/ml by CLSI M27-A3 method; type: functional; conditions: read-out: GI; in short: as §1
Candida albicans [17] = assay: Antifungal activity against Candida albicans CAI4 expressing delta-efg1 gene assessed as growth inhibition at by CLSI M27-A3 method; type: functional; in short: as §2
Candida albicans [18] = assay: Antifungal activity against Candida albicans CAI4 expressing delta-cph1/delta-efg1 gene assessed as growth inhibition at by CLSI M27-A3 method; type: functional
Candida albicans [19] = assay: Antifungal activity against Candida albicans CAI4 expressing delta-efg1 (EFG1) gene assessed as growth inhibition at 1 ug/ml by CLSI M27-A3 method; type: functional; conditions: read-out: GI; in short: as §1
Candida albicans [20] = assay: Antifungal activity against Candida albicans 90028 assessed as growth inhibition at 0.5 ug/ml by CLSI M27-A3 method; type: functional; conditions: read-out: GI; in short: as §1
Candida albicans [21] = assay: Antifungal activity against Candida albicans CAI4 expressing delta-efg1 (EFG1) gene assessed as growth inhibition at 8 ug/ml by CLSI M27-A3 method; type: functional; conditions: read-out: GI; in short: as §1
Candida albicans [22] = assay: Antifungal activity against Candida albicans CAI4 expressing delta-efg1 gene assessed as growth inhibition at 0.5 ug/ml by CLSI M27-A3 method; type: functional; conditions: read-out: GI; in short: as §1
Candida albicans [23] = assay: Antifungal activity against Candida albicans CAI4 expressing delta-efg1 (EFG1) gene assessed as growth inhibition at 2 ug/ml by CLSI M27-A3 method; type: functional; conditions: read-out: GI; in short: as §1
Candida albicans [24] = assay: Inhibition of cell adhesion of compound pre-treated Candida albicans CAI4 expressing delta-cph1 (CPH1) gene to human Caco2 cells assessed as cell adhesion level at 4 ug/ml pre-incubated for 18 hrs by colony counting method (reference value: 5.37 +/- 12.4%); type: functional, Caco-2; design: scale not given: the % may be the effect or the level left
Candida albicans [25] = assay: Antifungal activity against Candida albicans CAI4 expressing delta-cph1 (CPH1) gene assessed as growth inhibition at 1 ug/ml by CLSI M27-A3 method; type: functional; conditions: read-out: GI; in short: as §1
Candida albicans [26] = assay: Inhibition of cell adhesion of compound pre-treated Candida albicans CAI4 expressing delta-efg1/delta-cph1 gene to human Caco2 cells assessed as cell adhesion level at 2 ug/ml pre-incubated for 18 hrs by colony counting method (reference value: 1.22 +/- 0.78%); type: functional, Caco-2; design: scale not given: the % may be the effect or the level left
Candida albicans [27] = assay: Antifungal activity against Candida albicans CAI4 expressing delta-cph1 (CPH1) gene assessed as growth inhibition at 2 ug/ml by CLSI M27-A3 method; type: functional; conditions: read-out: GI; in short: as §1
Candida albicans [28] = assay: Antifungal activity against Candida albicans CAI4 expressing delta-cph1/delta-efg1 (EFG1) gene assessed as growth inhibition at 0.5 ug/ml by CLSI M27-A3 method; type: functional; conditions: read-out: GI; in short: as §1
Candida albicans [29] = assay: Inhibition of cell adhesion of compound pre-treated Candida albicans CAI4 expressing delta-efg1 gene to human Caco2 cells assessed as cell adhesion level at 2 ug/ml pre-incubated for 18 hrs by colony counting method (reference value: 2.1 +/- 3.52%); type: functional, Caco-2; design: scale not given: the % may be the effect or the level left
Candida albicans [30] = assay: Antifungal activity against Candida albicans CAI4 expressing delta-efg1 (EFG1) gene assessed as growth inhibition at 4 ug/ml by CLSI M27-A3 method; type: functional; conditions: read-out: GI; in short: as §1
Candida albicans [31] = assay: Antifungal activity against Candida albicans CAI4 expressing delta-cph1/delta-efg1 gene assessed as growth inhibition at 1 ug/ml by CLSI M27-A3 method; type: functional; conditions: read-out: GI; in short: as §1
Candida albicans [32] = assay: Inhibition of cell adhesion of compound pre-treated Candida albicans CAI4 expressing delta-cph1 (CPH1) gene to human Caco2 cells assessed as cell adhesion level at 8 ug/ml pre-incubated for 18 hrs by colony counting method (reference value: 5.37 +/- 12.4%); type: functional, Caco-2; design: scale not given: the % may be the effect or the level left

O=[N+]([O-])c1cc(S(=O)(=O)C(Cl)Cl)ccc1Cl gave an Activity (Candida albicans [1]) of 0.69%, an inhibition of growth at 0.5 µg/mL (Candida albicans [2]) of 99.1% and an inhibition of growth at 0.25 µg/mL (Candida albicans [3]) of 99.1%. It also gave an inhibition of growth at 4 µg/mL (Candida albicans [4]) of 99.3%, an inhibition of growth at 0.5 µg/mL (Candida albicans [5]) of 99.1% and an inhibition of growth at 0.25 µg/mL (Candida albicans [6]) of 99%. For the same compound, the Activity (Candida albicans [7]) was 1.19%, the inhibition of growth at 16 µg/mL (Candida albicans [8]) was 99.4% and the inhibition of growth at 8 µg/mL (Candida albicans [9]) was 99.3%. The inhibition of growth at 8 µg/mL (Candida albicans [10]) was 99.4%, the Activity (Candida albicans [11]) was 0.42% and the MIC90 (Candida albicans [12]) was 16 µg/mL (≈ 52.5 µM). For the same compound, the inhibition of growth at 16 µg/mL (Candida albicans [13]) was 99.4%, the inhibition of growth at 16 µg/mL (Candida albicans [14]) was 99.4% and the inhibition of growth at 0.25 µg/mL (Candida albicans [15]) was 95.2%. For the same compound, the inhibition of growth at 2 µg/mL (Candida albicans [16]) was 99.2%, the MIC90 (Candida albicans [17]) was 16 µg/mL (≈ 52.5 µM) and the MIC90 (Candida albicans [18]) was 16 µg/mL (≈ 52.5 µM). The inhibition of growth at 1 µg/mL (Candida albicans [19]) was 96%, the inhibition of growth at 0.5 µg/mL (Candida albicans [20]) was 99.1% and the inhibition of growth at 8 µg/mL (Candida albicans [21]) was 98.9%. The inhibition of growth at 0.5 µg/mL (Candida albicans [22]) was 99.4%, the inhibition of growth at 2 µg/mL (Candida albicans [23]) was 98.1% and the Activity (Candida albicans [24]) was 1.28%. The inhibition of growth at 1 µg/mL (Candida albicans [25]) was 98.8%, the Activity (Candida albicans [26]) was 0.47% and the inhibition of growth at 2 µg/mL (Candida albicans [27]) was 98.6%. For the same compound, the inhibition of growth at 0.5 µg/mL (Candida albicans [28]) was 99%, the Activity (Candida albicans [29]) was 1.1% and the inhibition of growth at 4 µg/mL (Candida albicans [30]) was 98.5%. The inhibition of growth at 1 µg/mL (Candida albicans [31]) was 99.1% and the Activity (Candida albicans [32]) was 0.71%.
